Here are results for 19 compounds from PubChem BioAssay.

Active and inactive are the calls of the source.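 How the source made its calls, unless noted: active means viability at or under a set limit in both replicates, limit being median viability minus 3 SD (cut at about 48% in these data, passing the limit was not always enough); inconclusive means at or under the limit in just one replicate; inactive means at or above the limit in both replicates.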

A short description of assay [1]: reduced viability of SK-BR-3 breast cancer cells – cell-based, 24 h, human, pilot screen (AID 572;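 active means viability at or below 10% of carrier control in both of two separate runs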;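 further: compound exposure lasted between 18 and 24 h rather than exactly 24 h; 100% = carrier-treated control wells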). To be noted: SK-BR-3 viability, CellTiter-Glo luminescence, at 10 µM, stronger effect = lower value. In general terms: In ATP-based viability assays light output follows the ATP content of the culture.
Assay [2] in a line: HUVEC growth inhibition – cell-based, human, primary screen (AID 575;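 active means viability at or below 30% in both replicate assays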;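 further: 100% = median of untreated cell wells with 0.1% DMSO on each plate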). To be noted: HUVEC proliferation, CellTiter-Glo luminescence, 72 h; at 10 µM; stronger effect = lower value. Summed up: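 system = HUVEC primary cells | amount = 1250 cells/well | buffer or medium = supplemented EBM, 2% fetal bovine serum | dosing = single-point 10 µM, DMSO 0.1% final | times = 72 h compound incubation | detection = CTG luminescence | read-out = % viability relative to median vehicle-well signal on each plate | control set = vehicle and MePR control wells | format = collagen-coated 384-well format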

Assay [3] can be described thus: H69AR cell proliferation blockers – human, duplicate replicates, primary screen (AID 580).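 Further: 100% = mean luminescence of untreated wells and 0% = no signal.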 To be noted: H69AR lung tumor cells viability, ATP luminescence, 72 h; at 10 µM; stronger effect = lower value.
Assay [4] can be described thus: MRP1 drug-resistance reversers in H69AR cells – cell-based, doxorubicin co-treatment, pilot screen (AID 601;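 active means viability loss from added drug above about 55%, and viability with drug at most 40%, in both replicates, limit read from the data, passing the limit was not always enough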). To be noted: CellTiter-Glo, 72 h, at 10 µM; for differential viability (reversal): stronger effect = higher value.
Assay [5] in a line: yeast transport mutant growth inhibition pilot in 384-well plates, post-Golgi transport modulator project (AID 636; in the data active means inhibition above about 31%). The conditions noted are these: absorbance 615 nm, about 18 h, stronger effect = higher value.
Assay [6] in a line: growth suppression of yeast trafficking mutant, preliminary HTS, modulators of trafficking downstream of Golgi apparatus project, 1536-format plate, OD 615 nm (AID 637; in the data active means inhibition above about 30%). The conditions noted are these: yeast transport mutant growth, absorbance 615 nm, 18 h; stronger effect = higher value.
Setting [7] is: H69AR cells + 2 uM doxorubicin, measured here: viability with 2 uM doxorubicin, stronger effect = lower value.
The mark [8] stands for this setting: H69AR cells, compound alone cytotoxicity.

By viability is commonly meant a read-out of living cells in per cent, often relative to untreated cells. One may read the inhibition as the relative decrease from the control value, in per cent.

On to `Cc1cc2cc(CNC(=O)c3ccc4c(c3)OCO4)ccc2[nH]1`, for which the viability in assay [1] was 102% (inactive); in assay [2], 114% (inactive); in assay [3] it was 89.1% (inactive); in assay [4] (setting [7]), 92.3%; in assay [4] (setting [8]) it was 89.1%. The differential viability (reversal) in assay [4] (H69AR cells + 2 uM doxorubicin) is -3.21% (inactive). Also, the inhibition is -1.56% (inactive) in assay [5] and 3.61% (inactive) in assay [6].

On to `Cc1nc2ccccn2c(=O)c1CCN1CCC(C(=O)c2ccc(F)cc2)CC1`, for which the viability is 75% (inactive) in assay [1]; 83.6% (inactive) in assay [2]; 86.3% (inactive) in assay [3]; 101% in assay [4] (setting [7]); 86.3% in assay [4] (setting [8]). Besides, in assay [4] (H69AR cells + 2 uM doxorubicin), the differential viability (reversal) was -15.1% (inactive). Further, the figures for the inhibition in assay [5] and in assay [6] were 1.69% (inactive) and 17.2% (inactive), respectively.

In the case of `COC(=O)c1ccc(CSc2nc3ccccc3s2)o1`, the viability is 101% (inactive) in assay [1]; 88.7% (inactive) in assay [2]; 85% (inactive) in assay [3]; 104% in assay [4] (setting [7]); 85% in assay [4] (setting [8]). In addition, the differential viability (reversal) in assay [4] (H69AR cells + 2 uM doxorubicin) is -19.3% (inactive). The inhibition in assay [5] is -4.93% (inactive); in assay [6], -3.09% (inactive).

Regarding `N#CC1=C(N)C(C#N)(C#N)[C@H](c2ccsc2)[C@H]2COCC=C12`, the viability is 126% (inactive) in assay [1]; 96% (inactive) in assay [2]; 97.4% (inactive) in assay [3]; 95.1% in assay [4] (setting [7]); 97.4% in assay [4] (setting [8]). In addition, the differential viability (reversal) in assay [4] (H69AR cells + 2 uM doxorubicin) was 2.33% (inactive). Moreover, the figures for the inhibition in assay [5] and in assay [6] were -6.03% (inactive) and 2.58% (inactive), respectively.

Regarding `COc1cccc(NC(=O)N2CCCC2C(=O)Nc2ccc3c(c2)OCO3)c1` (configuration not stated), the viability in assay [1] was 106% (inactive); in assay [2], 114% (inactive); in assay [3], 96.3% (inactive); in assay [4] (setting [7]), 80.2%; in assay [4] (setting [8]), 96.3%. Also, the differential viability (reversal) in assay [4] (H69AR cells + 2 uM doxorubicin) is 16.1% (inactive). The inhibition in assay [5] is -5.33% (inactive); in assay [6], -4.55% (inactive).

As for `O=C(COC(=O)CCC1CCCC1)Nc1ccc(Cl)cn1`, the viability in assay [1] is 107% (inactive); in assay [2] it was 101% (inactive); in assay [3] it was 98.6% (inactive); in assay [4] (setting [7]), 93.2%; in assay [4] (setting [8]), 98.6%. Also, the differential viability (reversal) in assay [4] (H69AR cells + 2 uM doxorubicin) is 5.36% (inactive). The inhibition in assay [5] was 0% (inactive); in assay [6] it was -1.45% (inactive).

For the compound `CCOC(=O)C1(CC)NC(c2cccc(F)c2)C2C(=O)N(CC)C(=O)C21` (configuration not stated), the viability in assay [1] was 104% (inactive); in assay [2] it was 96.1% (inactive); in assay [3], 97.6% (inactive); in assay [4] (setting [7]), 92.6%; in assay [4] (setting [8]), 97.6%. Also, the differential viability (reversal) in assay [4] (H69AR cells + 2 uM doxorubicin) was 5.01% (inactive). Further, the inhibition in assay [5] is -3.29% (inactive); in assay [6], 3.06% (inactive).

Consider `CCOC(=O)C(C#N)C(c1cccnc1)c1c(C)[nH][nH]c1=O` (configuration not stated), for which the viability in assay [1] was 77% (inactive); in assay [2], 107% (inactive); in assay [3] it was 105% (inactive); in assay [4] (setting [7]) it was 95.7%; in assay [4] (setting [8]), 105%. Further, in assay [4] (H69AR cells + 2 uM doxorubicin), the differential viability (reversal) is 9.4% (inactive). Further, the figures for the inhibition in assay [5] and in assay [6] were -7.43% (inactive) and 4% (inactive), respectively.

For `O=C1OCCC1Sc1ncnc2sccc12` (configuration not stated), the viability in assay [1] is 78% (inactive); in assay [2] it was 107% (inactive); in assay [3] it was 104% (inactive); in assay [4] (setting [7]), 82.3%; in assay [4] (setting [8]) it was 104%. Moreover, the differential viability (reversal) in assay [4] (H69AR cells + 2 uM doxorubicin) was 21.8% (inactive). The inhibition in assay [5] is -4.93% (inactive); in assay [6] it was -2.18% (inactive).

In the case of `CCOC(=O)N1CCC(n2c(=S)[nH]c3cc(OC)c(OC)cc3c2=O)CC1`, the viability in assay [1] was 114% (inactive); in assay [2], 59.5% (inactive); in assay [3] it was 57.1% (inactive); in assay [4] (setting [7]), 59.1%; in assay [4] (setting [8]), 57.1%. Further, in assay [4] (H69AR cells + 2 uM doxorubicin), the differential viability (reversal) is -2.02% (inactive). Further, the inhibition in assay [5] was -4.16% (inactive); in assay [6] it was -1.27% (inactive).

In the case of `Cc1cc(C(=O)Nc2ccc(S(=O)(=O)Nc3onc(C)c3C)cc2)cs1`, the viability in assay [1] is 101% (inactive); in assay [2] it was 101% (inactive); in assay [3] it was 99.4% (inactive); in assay [4] (setting [7]), 96.4%; in assay [4] (setting [8]), 99.4%. Besides, the differential viability (reversal) in assay [4] (H69AR cells + 2 uM doxorubicin) is 2.97% (inactive). In addition, the inhibition was -3.38% (inactive) in assay [5] and 0% (inactive) in assay [6].

As for `COc1cccc(NC(=O)N(CCCN2CCOCC2)C(C)c2cc3cccc(OC)c3o2)c1` (configuration not stated), the viability was 65% (inactive) in assay [1]; 99.9% (inactive) in assay [2]; 93.2% (inactive) in assay [3]; 96.6% in assay [4] (setting [7]); 93.2% in assay [4] (setting [8]). Moreover, the differential viability (reversal) in assay [4] (H69AR cells + 2 uM doxorubicin) was -3.43% (inactive). In addition, the inhibition in assay [5] was -8.08% (inactive); in assay [6] it was -0.55% (inactive).

In the case of `O=C(c1csc2ccccc12)n1cccn1`, the viability in assay [1] was 117% (inactive); in assay [2] it was 89.7% (inactive); in assay [3], 93% (inactive); in assay [4] (setting [7]) it was 86.3%; in assay [4] (setting [8]), 93%. In addition, the differential viability (reversal) in assay [4] (H69AR cells + 2 uM doxorubicin) is 6.73% (inactive). In addition, the inhibition in assay [5] was -12.3% (inactive); in assay [6], -1.29% (inactive).

Consider `O=C(CCC1COc2ccccc2O1)NCC1COc2ccccc2O1` (configuration not stated), for which the viability in assay [1] was 125% (inactive); in assay [2], 103% (inactive); in assay [3], 87.8% (inactive); in assay [4] (setting [7]), 83.4%; in assay [4] (setting [8]), 87.8%. The differential viability (reversal) in assay [4] (H69AR cells + 2 uM doxorubicin) was 4.35% (inactive). Moreover, the inhibition in assay [5] is -6.3% (inactive); in assay [6] it was 4.68% (inactive).

For the compound `Cc1nn(-c2ccc(F)cc2)c2sc(C(=O)N3CCCCCC3)cc12`, the viability in assay [1] is 93% (inactive); in assay [2] it was 92% (inactive); in assay [3], 78.8% (inactive); in assay [4] (setting [7]), 92.8%; in assay [4] (setting [8]), 78.8%. Also, the differential viability (reversal) in assay [4] (H69AR cells + 2 uM doxorubicin) is -14% (inactive). Besides, the values for the inhibition in assay [5] and in assay [6] were -2.7% (inactive) and 12.2% (inactive), respectively.

In the case of `Cc1ccc(F)cc1NC(=O)c1cccc2nccnc12`, the viability in assay [1] is 91.5% (inactive); in assay [2], 76.5% (inactive); in assay [3], 91.1% (inactive); in assay [4] (setting [7]), 84.3%; in assay [4] (setting [8]) it was 91.1%. The differential viability (reversal) in assay [4] (H69AR cells + 2 uM doxorubicin) was 6.75% (inactive). The inhibition in assay [5] is -1.2% (inactive); in assay [6] it was 0.48% (inactive).

In the case of `COc1ccc(OC)c(-c2cc(C(=O)NCc3cccs3)no2)c1`, the viability was 101% (inactive) in assay [1]; 76.2% (inactive) in assay [2]; 94.4% (inactive) in assay [3]; 87.1% in assay [4] (setting [7]); 94.4% in assay [4] (setting [8]). For the same compound, the differential viability (reversal) in assay [4] (H69AR cells + 2 uM doxorubicin) is 7.29% (inactive). Further, the inhibition in assay [5] was -2.6% (inactive); in assay [6], -5.74% (inactive).

Regarding `O=C(Nc1ccc2oc(=O)ccc2c1)c1cccnc1`, the viability is 111% (inactive) in assay [1]; 107% (inactive) in assay [2]; 98.9% (inactive) in assay [3]; 84.2% in assay [4] (setting [7]); 98.9% in assay [4] (setting [8]). Besides, the differential viability (reversal) in assay [4] (H69AR cells + 2 uM doxorubicin) was 14.6% (inactive). Besides, the inhibition in assay [5] is -4.38% (inactive); in assay [6] it was -0.18% (inactive).

Consider `CCc1[nH]nc2c1C1(CCN(C(=O)OCc3ccccc3)CC1)C(C#N)=C(N)O2`, for which the viability is 112% (inactive) in assay [1]; 85.6% (inactive) in assay [2]; 85.2% (inactive) in assay [3]; 85.8% in assay [4] (setting [7]); 85.2% in assay [4] (setting [8]). Besides, the differential viability (reversal) in assay [4] (H69AR cells + 2 uM doxorubicin) was -0.55% (inactive). Moreover, the inhibition was -8.9% (inactive) in assay [5] and 2.1% (inactive) in assay [6].
